Assay results: ChEMBL document CHEMBL2021883, “Amino acid, dipeptide and pseudodipeptide conjugates of ring-substituted 8-aminoquinolines: synthesis and evaluation of anti-infective, β-haematin inhibition and cytotoxic activities” (Eur J Med Chem, 2012)
In brackets after ≈: the same amount, converted by molar mass. Activity calls are given as the source filed them. Unless noted, the rule behind the calls is not given here.

How the values were obtained:
[1] = Inhibition of beta-hematin formation; assay type: functional
Vero = assay: Cytotoxicity against african green monkey Vero cells upto 23.8 […] by neutral dye assay; assay type: cell-based, Chlorocebus sabaeus
In short: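 Vero monkey kidney cells were exposed to compound up to a highest concentration of 23.8, with viability read by neutral red uptake.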

Escherichia coli [2] = assay: Antimicrobial activity against Escherichia coli ATCC 35218 by CLSI method; assay type: functional, organism-based
[3] = Selectivity index, ratio of IC50 for african green monkey Vero cells to IC50 for chloroquine-resistant Plasmodium falciparum W2; assay type: toxicity, cell-based; conditions: Vero cells versus Plasmodium falciparum W2, read-out: Ratio IC50
Plasmodium falciparum [4] = assay: Antimalarial activity against chloroquine-sensitive Plasmodium falciparum D6 assessed as plasmodial LDH activity; assay type: functional, organism-based
Pseudomonas aeruginosa = assay: Antimicrobial activity against Pseudomonas aeruginosa ATCC 27853 by CLSI method; assay type: functional, organism-based
In short: (§1)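 Antibacterial testing used CLSI/NCCLS broth dilution for aerobically growing bacteria, with 20 as the highest test concentration.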

Staphylococcus aureus [5] = assay: Antimicrobial activity against methicillin-resistant Staphylococcus aureus ATCC 43300 by CLSI method; assay type: functional, organism-based
[6] = Selectivity index, ratio of IC50 for african green monkey Vero cells to IC50 for chloroquine-sensitive Plasmodium falciparum D6; assay type: toxicity, cell-based; conditions: Vero cells versus Plasmodium falciparum D6, read-out: Ratio IC50
Leishmania donovani = assay: Antileishmanial activity against Leishmania donovani promastigote by Alamar Blue assay; assay type: functional, organism-based
Staphylococcus aureus [7] = assay: Antimicrobial activity against Staphylococcus aureus ATCC 29213 by CLSI method; assay type: functional, organism-based
[8] = system: Mycobacterium intracellulare; assay: Antimicrobial activity against Mycobacterium intracellulare ATCC 23068 by Franzblau method; assay type: functional, organism-based
Plasmodium falciparum [9] = assay: Antimalarial activity against chloroquine-resistant Plasmodium falciparum W2 assessed as plasmodial LDH activity; assay type: functional, organism-based
Aspergillus fumigatus = assay: Antifungal activity against Aspergillus fumigatus; assay type: functional, organism-based
In short: (§2)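 Yeasts and A. fumigatus were tested by broth microdilution following the NCCLS antifungal standards. The highest test concentration was 20.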

Candida albicans [10] = assay: Fungicidal activity against Candida albicans at 20 ug/ml; assay type: functional, organism-based
In short: (§3)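 Broth dilution antifungal testing followed the NCCLS reference method for yeasts, with 20 as the highest test concentration. MIC was the lowest concentration with no detectable growth. MFC was the lowest concentration killing the organism.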

Candida albicans [11] = assay: Antifungal activity against Candida albicans at 20 ug/ml; assay type: functional, organism-based; in short: as §3
Cryptococcus neoformans = assay: Antifungal activity against Cryptococcus neoformans; assay type: functional, organism-based; in short: as §2
[12] = system: Mycobacterium intracellulare; assay: Bactericidal activity against Mycobacterium intracellulare ATCC 23068 at 20 ug/ml by Franzblau method; assay type: functional, organism-based
Candida albicans [13] = assay: Antifungal activity against Candida albicans; assay type: functional, organism-based; in short: as §2
Escherichia coli [14] = assay: Bactericidal activity against Escherichia coli ATCC 35218 at 20 ug/ml by CLSI method; assay type: functional, organism-based; in short: as §1
Plasmodium berghei = assay: Antimalarial activity against Plasmodium berghei blood-schizont in mouse malaria model assessed as elimination of parasitemia at 100 mg/kg, po for 4 days for 4 days measured after 7 days; assay type: functional, organism-based; set-up: dose 100 mg/kg
In short: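 P. berghei-infected mice, 6 per group, received compound orally once daily for 4 days at 10, 25, 50 or 100 mg/kg/day. "Active" meant all treated animals were parasitaemia-negative up to D+7. "Curative" meant complete parasite elimination with survival to D+60. Outcomes were recorded as cured/total.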

Escherichia coli [15] = assay: Antimicrobial activity against Escherichia coli ATCC 35218 at 20 ug/ml by CLSI method; assay type: functional, organism-based; in short: as §1
[16] = system: Mycobacterium intracellulare; assay: Antimicrobial activity against Mycobacterium intracellulare ATCC 23068 at 20 ug/ml by Franzblau method; assay type: functional, organism-based
Nakaseomyces glabratus = assay: Antifungal activity against Candida glabrata; assay type: functional, organism-based; in short: as §2
[17] = Plasmodium falciparum, D6, read-out: IC50
[18] = Leishmania donovani, read-out: IC50
[19] = Plasmodium falciparum, W2, read-out: IC50

Structure (SMILES) | IC50 [1] [µM] | IC50 (Vero) | Activity (Escherichia coli [2]) | selectivity ratio [3] | IC50 (Plasmodium falciparum [4]; [17]) [µg/mL] | Activity (Pseudomonas aeruginosa) | Activity (Staphylococcus aureus [5]) | selectivity ratio [6] | IC90 (Leishmania donovani; Leishmania donovani) [µg/mL] | IC50 (Leishmania donovani; [18]) [µg/mL] | Activity (Staphylococcus aureus [7]) | Activity [8] | IC50 (Plasmodium falciparum [9]; [19]) [µg/mL] | Activity (Aspergillus fumigatus) | Activity (Candida albicans [10]) | IC50 (Leishmania donovani) | IC90 (Leishmania donovani) | IC50 (Cryptococcus neoformans) [µg/mL] | MFC (Cryptococcus neoformans) [µg/mL] | MIC (Cryptococcus neoformans) [µg/mL] | further results
COc1cc(NC(C)CCCNC(=O)C[C@@H](NC(=O)[C@H](N)CCCNC(=N)N)C(=O)O)c2ncccc2c1 (stereo not given in full) | 210 | Non-toxic | inactive | > 5.6 | 3.2 (≈ 6.03 µM) | inactive | inactive | > 7.4 | 33 (≈ 62.2 µM) | 20.1 (≈ 37.9 µM) | inactive | inactive | 4.2 (≈ 7.92 µM) |  |  |  |  |  |  |  | 
COc1cc(NC(C)CCCNC(=O)C[C@@H](NC(=O)[C@H](N)CCCCN)C(=O)O)c2ncccc2c1 (stereo not given in full) | 160 | Non-toxic | inactive | > 7.4 | 2.4 (≈ 4.78 µM) | inactive | inactive | > 9.9 |  |  | inactive | inactive | 3.2 (≈ 6.37 µM) | inactive | inactive | Not Active | inactive | 4.5 (≈ 8.95 µM) | 10 (≈ 19.9 µM) | 10 (≈ 19.9 µM) | Activity (Candida albicans [11]): inactive
COc1cc(NC(C)CCCNC(=O)[C@H](CCCNC(=N)N)NC(=O)[C@@H](N)CCCNC(=N)N)c2nc(C(C)(C)C)ccc2c1 (stereo not given in full) | 53 | Non-toxic | inactive | > 29 | 0.97 (≈ 1.54 µM) | inactive |  | > 24.5 | 31 (≈ 49.4 µM) | 9 (≈ 14.3 µM) |  | inactive | 0.82 (≈ 1.31 µM) | inactive | inactive |  |  | 2.5 (≈ 3.98 µM) | 5 (≈ 7.96 µM) | 5 (≈ 7.96 µM) | Activity [12]: inactive; IC50 (Candida albicans [13]): 15 µg/mL (≈ 23.9 µM); MIC (Candida albicans [13]): 20 µg/mL (≈ 31.9 µM); Activity (Escherichia coli [14]): inactive; Activity (Plasmodium berghei): Active; Activity (Escherichia coli [15]): inactive; IC50 (Staphylococcus aureus [5]): 7 µg/mL (≈ 11.1 µM); MBC (Staphylococcus aureus [5]): 20 µg/mL (≈ 31.9 µM); MIC (Staphylococcus aureus [5]): 10 µg/mL (≈ 15.9 µM); Activity [16]: inactive
COc1cc(NC(C)CCCNC(=O)C[C@@H](NC(=O)[C@H](N)CCCNC(=N)N)C(=O)O)c2nc(C(C)(C)C)ccc2c1 (stereo not given in full) | 127 | Non-toxic | inactive | > 9.1 | 1.8 (≈ 3.07 µM) | inactive | inactive | > 13.2 |  |  | inactive | inactive | 2.6 (≈ 4.43 µM) |  |  | Not Active | inactive |  |  |  | Activity (Plasmodium berghei): Active
COc1cc(NC(C)CCCNC(=O)[C@H](CCCCN)NC(=O)[C@@H](N)CCCCN)c2nc(C(C)(C)C)ccc2c1 (stereo not given in full) | 73 | Non-toxic | inactive | > 59.5 | 0.63 (≈ 1.1 µM) | inactive | inactive | > 37.7 | 39 (≈ 68.2 µM) | 19 (≈ 33.2 µM) | inactive | inactive | 0.4 (≈ 0.7 µM) | inactive | inactive |  |  | 3.5 (≈ 6.12 µM) | 5 (≈ 8.74 µM) | 5 (≈ 8.74 µM) | Activity (Plasmodium berghei): Active; Activity (Candida albicans [11]): inactive
COc1cc(NC(C)CCCNC(=O)[C@H](CCCN)NC(=O)[C@@H](N)CCCN)c2ncccc2c1 (stereo not given in full) | > 1000 | Non-toxic | inactive |  |  | inactive | inactive |  | 20 (≈ 41 µM) | 4 (≈ 8.2 µM) | inactive | inactive |  | inactive | inactive |  |  | 5.5 (≈ 11.3 µM) | 20 (≈ 41 µM) | 10 (≈ 20.5 µM) | Activity (Plasmodium berghei): Active; Activity (Candida albicans [11]): inactive; IC50 (Plasmodium falciparum [4]): Not Active; IC50 (Plasmodium falciparum [9]): Not Active
COc1cc(NC(C)CCCNC(=O)CC[C@H](NC(=O)[C@@H](N)CCCNC(=N)N)C(=O)O)c2ncccc2c1 (stereo not given in full) |  | Non-toxic | inactive | > 13.2 | 1.8 (≈ 3.3 µM) | inactive | inactive | > 13.2 |  |  | inactive | inactive | 1.8 (≈ 3.3 µM) |  |  | Not Active | inactive |  |  |  | 
COc1cc(NC(C)CCCNC(=O)[C@@H](CCCNC(=N)N)NC(=O)[C@H](N)CCCNC(=N)N)c2ncccc2c1 (stereo not given in full) | 32 | Non-toxic | inactive | > 14 | 1.3 (≈ 2.27 µM) | inactive | inactive | > 18.3 | 36 (≈ 63 µM) | 17 (≈ 29.7 µM) | inactive | inactive | 1.7 (≈ 2.97 µM) | inactive | inactive |  |  | 7 (≈ 12.2 µM) | 10 (≈ 17.5 µM) | 10 (≈ 17.5 µM) | Activity (Candida albicans [11]): inactive
C[C@@H]1[C@H](O)[C@@H](C)/C=C/C=C/C=C/C=C/C=C/C=C/C=C/[C@H](O[C@@H]2O[C@H](C)[C@@H](O)[C@H](N)[C@@H]2O)C[C@@H]2O[C@](O)(C[C@@H](O)C[C@@H](O)[C@H](O)CC[C@@H](O)C[C@@H](O)CC(=O)O[C@H]1C)C[C@H](O)[C@H]2C(=O)O [AMPHOTERICIN B] |  |  |  |  |  |  |  |  | 0.35 (≈ 0.379 µM) |  |  |  |  |  |  |  |  |  | 1.5 (≈ 1.62 µM) |  | MIC (Candida albicans [13]): 0.63 µg/mL (≈ 0.682 µM); MFC (Nakaseomyces glabratus): 0.625 µg/mL (≈ 0.676 µM); MIC (Nakaseomyces glabratus): 0.31 µg/mL (≈ 0.335 µM)
COc1cc(NC(C)CCCNC(=O)C[C@H](NC(=O)[C@@H](N)CCCN)C(=O)O)c2nc(C(C)(C)C)ccc2c1 (stereo not given in full) | 40 | Non-toxic | inactive | > 7.9 | 2.7 (≈ 4.96 µM) | inactive | inactive | > 8.8 | 36 (≈ 66.1 µM) | 20 (≈ 36.7 µM) | inactive | inactive | 3 (≈ 5.51 µM) | inactive |  |  |  | 4 (≈ 7.34 µM) | 20 (≈ 36.7 µM) | 20 (≈ 36.7 µM) | IC50 (Candida albicans [13]): 15 µg/mL (≈ 27.5 µM); MFC (Candida albicans [13]): 20 µg/mL (≈ 36.7 µM); MIC (Candida albicans [13]): 20 µg/mL (≈ 36.7 µM)
COc1cc(NC(C)CCCNC(=O)[C@H](CCCNC(=N)N)NC(=O)[C@@H](N)CCCNC(=N)N)c2ncccc2c1 (stereo not given in full) | 81 | Non-toxic | inactive | > 5 |  | inactive | inactive |  |  |  | inactive | inactive | 4.76 (≈ 8.33 µM) | inactive | inactive | Not Active | inactive | 4.5 (≈ 7.87 µM) | 10 (≈ 17.5 µM) | 10 (≈ 17.5 µM) | Activity (Candida albicans [11]): inactive; IC50 (Plasmodium falciparum [4]): Not Active
COc1cc(NC(C)CCCNC(=O)NCCC[C@@H](N)C(=O)O)c2nc(C(C)(C)C)ccc2c1 (stereo not given in full) | 250 | Non-toxic | inactive | 5 | 4.2 (≈ 8.87 µM) | inactive | inactive | > 5.5 |  |  | inactive | inactive | 4.76 (≈ 10.1 µM) |  |  | Not Active | inactive |  |  |  | 
COc1cc(NC(C)CCCNC(=O)C[C@H](NC(=O)[C@@H](N)CCCNC(=N)N)C(=O)O)c2ncccc2c1 (stereo not given in full) | 120 | Non-toxic | inactive | > 8.2 | 3 (≈ 5.65 µM) | inactive | inactive | > 7.9 |  |  | inactive | inactive | 2.9 (≈ 5.47 µM) |  |  | Not Active | inactive |  |  |  | 
